The source of these data is ChEMBL document CHEMBL1165909, “Analgesic, anti-pyretic and DNA cleavage studies of novel pyrimidine derivatives of coumarin moiety” (Eur J Med Chem, 2010).

The structures appear in SMILES notation.

In data set [1] the test system is Rattus norvegicus. Nature of the data set: Acute toxicity in albino Wistar rat assessed as mortality at up to 3 g/kg, po after 24 hrs. The data set is classed as organism-based. The note with it: in vivo, 3000 mg/kg. A digest of the protocol:
(§1)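 Albino rats of either sex, groups of six, dosed from 100 up to 3000 mg kg^-1 body weight. Watched continuously for 8 h for signs such as altered motor activity, ataxia, tremors, convulsions, sedation and lacrimation. Killed at 24 h; stomach, intestine and liver inspected under magnifying lenses for ulcer-haemorrhagic spots.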

Data set [2] deals with Rattus norvegicus. Briefly: Acute toxicity in albino Wistar rat assessed as sedation at up to 3 g/kg, po after 24 hrs. The data set is classed as organism-based. The note with it: in vivo, 3000 mg/kg. The essentials:
as §1

The subject of data set [3] is Rattus norvegicus. Briefly: Acute toxicity in albino Wistar rat assessed as convulsion at up to 3 g/kg, po after 24 hrs. The class given is organism-based. Conditions: in vivo, 3000 mg/kg. A digest of the protocol: as §1
For data set [4], the system named is Rattus norvegicus. Nature of the data set: Acute toxicity in albino Wistar rat assessed as tremors at up to 3 g/kg, po after 24 hrs. The data set is classed as organism-based. The note with it: in vivo, 3000 mg/kg. The essentials: as §1
In data set [5] the test system is Rattus norvegicus. Nature of the data set: Acute toxicity in albino Wistar rat assessed as ulceration at up to 3 g/kg, po after 24 hrs. The class given is organism-based. Conditions: in vivo, 3000 mg/kg. The essentials: as §1
Data set [6] has as its system Rattus norvegicus. Briefly: Acute toxicity in albino Wistar rat assessed as haemorrhagic spots at up to 3 g/kg, po after 24 hrs. The class given is organism-based. The note with it: in vivo, 3000 mg/kg. A digest of the protocol: as §1
The subject of data set [7] is Rattus norvegicus. Briefly: Acute toxicity in albino Wistar rat assessed as stomach ulcerhaemorrhagic spots at up to 3 g/kg, po after 24 hrs. The data set is classed as organism-based. Conditions: in vivo, 3000 mg/kg. A digest of the protocol:
as §1

Data set [8] relates to Rattus norvegicus. Briefly: Acute toxicity in albino Wistar rat assessed as intestine ulcerhaemorrhagic spots at up to 3 g/kg, po after 24 hrs. The class given is organism-based. Conditions: in vivo, 3000 mg/kg. A digest of the protocol: as §1
In data set [9] the test system is Rattus norvegicus. Nature of the data set: Analgesic activity in albino Wistar rat assessed as reaction time required for tail flicking at 25 mg/kg, po after 30 mins by tail-flick method (reference value: 3.97 +/- 0.287 sec). The data set is classed as functional.
Data set [10] relates to Rattus norvegicus. Nature of the data set: Analgesic activity in albino Wistar rat assessed as reaction time required for tail flicking at 25 mg/kg, po after 60 mins by tail-flick method (reference value: 4 +/- 0.360 sec). The class given is functional.
Data set [11] deals with Rattus norvegicus. Nature of the data set: Analgesic activity in albino Wistar rat assessed as reaction time required for tail flicking at 25 mg/kg, po after 90 mins by tail-flick method (reference value: 3.87 +/- 0.355 sec). The data set is classed as functional.
Data set [12] concerns Rattus norvegicus. Nature of the data set: Antipyretic activity against brewer's yeast-induced hyperthermia in albino Wistar rat assessed as change in rectal temperature at 100 mg/kg, po after 1 hr (reference value: 33.78 +/- 0.18 degC). The class given is functional.
For data set [13], the system named is Rattus norvegicus. Nature of the data set: Antipyretic activity against brewer's yeast-induced hyperthermia in albino Wistar rat assessed as change in rectal temperature at 100 mg/kg, po after 3 hrs (reference value: 32.80 +/- 0.09 degC). The class given is functional.
The subject of data set [14] is Rattus norvegicus. Nature of the data set: Antipyretic activity against brewer's yeast-induced hyperthermia in albino Wistar rat assessed as change in rectal temperature at 100 mg/kg, po after 5 hrs (reference value: 34.36 +/- 0.14 degC). The data set is classed as functional.
The test system of data set [15] is Rattus norvegicus. Nature of the data set: Antipyretic activity against brewer's yeast-induced hyperthermia in albino Wistar rat assessed as change in rectal temperature at 100 mg/kg, po after 6 hrs (reference value: 33.44 +/- 0.18 degC). The class given is functional.

Consider `Cc1ccc2oc(=O)cc(COc3ccc(-c4cc(-c5ccccc5)nc(N)n4)cc3)c2c1`, for which the Activity entry in the data set with Rattus norvegicus [1], in the data set on Rattus norvegicus [2], in the data set with Rattus norvegicus [3], with Rattus norvegicus [4], with Rattus norvegicus [5] and in the data set on Rattus norvegicus [6] was “Non-toxic” throughout. The Activity entry with Rattus norvegicus [7] and in the data set with Rattus norvegicus [8] was “Non-toxic” throughout. For the same molecule, the Time amounted to 4.75 s in the data set on Rattus norvegicus [9], 6.75 s in the data set on Rattus norvegicus [10] and 7.25 s in the data set on Rattus norvegicus [11]. The T in the data set on Rattus norvegicus [12] came out at 32.66 °C; in the data set on Rattus norvegicus [13], 31.68 °C; in the data set on Rattus norvegicus [14], 33.3 °C; in the data set on Rattus norvegicus [15] it was 33 °C.

With `Cc1ccc2oc(=O)cc(COc3ccc(-c4cc(-c5ccccc5)nc(S)n4)cc3)c2c1`, the Activity result in the data set with Rattus norvegicus [1], in the data set with Rattus norvegicus [2], with Rattus norvegicus [3], in the data set on Rattus norvegicus [4], with Rattus norvegicus [5] and in the data set with Rattus norvegicus [6] was “Non-toxic” throughout. Further, the Activity result with Rattus norvegicus [7] and in the data set on Rattus norvegicus [8] was “Non-toxic” in each case. Besides, the Time is given as 4.5 s with Rattus norvegicus [9], 6.5 s with Rattus norvegicus [10] and 7.45 s in the data set on Rattus norvegicus [11]. Moreover, the T was 32.55 °C in the data set on Rattus norvegicus [12], 32.77 °C with Rattus norvegicus [13], 32.8 °C in the data set with Rattus norvegicus [14] and 31.98 °C with Rattus norvegicus [15].

Consider `Cc1c(N(C)CS(=O)(=O)[O-])c(=O)n(-c2ccccc2)n1C.[Na+]` [DIPYRONE SODIUM], for which the Time in the data set with Rattus norvegicus [9] came out at 5.77 s; in the data set with Rattus norvegicus [10], 8.76 s; in the data set with Rattus norvegicus [11], 9.02 s.

`O=c1cc(COc2ccc(-c3cc(-c4ccccc4)nc(S)n3)cc2)c2cc(Cl)ccc2o1`: the Activity result with Rattus norvegicus [1], in the data set on Rattus norvegicus [2], in the data set on Rattus norvegicus [3], with Rattus norvegicus [4], in the data set with Rattus norvegicus [5] and in the data set on Rattus norvegicus [6] was “Non-toxic” throughout. Besides, the Activity entry with Rattus norvegicus [7] and in the data set on Rattus norvegicus [8] was “Non-toxic” each time. The Time with Rattus norvegicus [9] was found to be 5.1 s; with Rattus norvegicus [10], 7.54 s; with Rattus norvegicus [11] it was 8.5 s. Moreover, the T in the data set on Rattus norvegicus [12] was determined as 32.5 °C; in the data set with Rattus norvegicus [13], 32.61 °C; with Rattus norvegicus [14], 32.84 °C; in the data set on Rattus norvegicus [15], 32.84 °C.

As to `Nc1nc(-c2ccccc2)cc(-c2ccc(OCc3cc(=O)oc4c3ccc3ccccc34)cc2)n1`, the Activity entry in the data set on Rattus norvegicus [1], in the data set on Rattus norvegicus [2], with Rattus norvegicus [3], with Rattus norvegicus [4], in the data set on Rattus norvegicus [5] and in the data set with Rattus norvegicus [6] was “Non-toxic” each time. In addition, the Activity result in the data set on Rattus norvegicus [7] and in the data set with Rattus norvegicus [8] was “Non-toxic” in each case. In addition, the results for the Time in the data set with Rattus norvegicus [9], in the data set with Rattus norvegicus [10] and with Rattus norvegicus [11] were 4.04 s, 4.75 s and 5 s, respectively. The T with Rattus norvegicus [12] was determined as 32.68 °C; with Rattus norvegicus [13], 31.4 °C; in the data set with Rattus norvegicus [14] it was 32.51 °C; with Rattus norvegicus [15] it was 32.09 °C.

Consider `Nc1nc(-c2ccccc2)cc(-c2ccc(OCc3cc(=O)oc4ccc5ccccc5c34)cc2)n1`, for which the Activity entry in the data set with Rattus norvegicus [1], with Rattus norvegicus [2], in the data set with Rattus norvegicus [3], in the data set on Rattus norvegicus [4], in the data set on Rattus norvegicus [5] and in the data set with Rattus norvegicus [6] was “Non-toxic” throughout. Further, the Activity entry in the data set with Rattus norvegicus [7] and in the data set with Rattus norvegicus [8] was “Non-toxic” throughout. Besides, the Time came out at 4 s in the data set on Rattus norvegicus [9], 7.25 s in the data set with Rattus norvegicus [10] and 8 s in the data set on Rattus norvegicus [11]. The T turned out to be 32.8 °C in the data set with Rattus norvegicus [12], 31.84 °C in the data set with Rattus norvegicus [13], 32.22 °C with Rattus norvegicus [14] and 31.88 °C in the data set with Rattus norvegicus [15].
